Source: ChEMBL document CHEMBL3632508, “Discovery of α-mangostin as a novel competitive inhibitor against mutant isocitrate dehydrogenase-1” (Bioorg Med Chem Lett, 2015)
Activity calls are given as the source filed them. The calls are words filed in the database; no cut-off is given here.

Assays:
[1] = biological target: Isocitrate dehydrogenase [NADP] cytoplasmic (Homo sapiens, UniProt O75874, R132H); experiment: Competitive inhibition of IDH1-R132H mutant (unknown origin) using a-ketoglutarate and NADPH as substrate by steady state kinetic analysis
Outline: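 IDH1-R132H in buffer of 150 mM NaCl, 20 mM Tris–Cl pH 7.5, 10 mM MnCl₂, 150 μM β-NADPH, 0.03% (w/v) BSA; α-ketoglutarate varied to reach maximal activity; steady-state kinetic parameters fitted with an enzyme kinetics module.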

[2] = test system: Isocitrate dehydrogenase [NADP] cytoplasmic (Homo sapiens), O75874 [R132H]; experiment: Inhibition of IDH1-R132H mutant in human MCF10A cells assessed as increase in 5-fC level at 5 uM incubated for 24 hrs by DAPI staining based fluorescence microscopy; assay type: cell-based; settings: MCF-10A
Outline: (§1)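 Isogenic IDH1 (+/+) and (+/R132H) MCF10A cells on coverslips (5 × 10⁴ per well), 16 h at 37 °C, then 5 μM compound for 24 h; fixed in 4% paraformaldehyde, blocked, stained overnight with anti-5mC, 5hmC or 5fC antibodies; FITC secondary with DAPI, imaged by fluorescence microscopy.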

[3] = test system: Isocitrate dehydrogenase [NADP] cytoplasmic (Homo sapiens), O75874 [R132H]; experiment: Inhibition of IDH1-R132H mutant in human MCF10A cells assessed as decrease in histone H3 trimethylated lysine level (H3K27me3) at 5 uM incubated for 30 mins by Western blotting method; assay type: cell-based; settings: MCF-10A
Outline: (§2)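 Isogenic IDH1 (+/R132H) MCF10A cells, compared with IDH1 (+/+) cells, given 5 μM compound; lysed in SDS buffer, protein by BCA, SDS-PAGE, PVDF transfer; probed overnight at 4 °C with H3K4me3, H3K9me3, H3K27me3, H3K36me3 or H3K79me3 antibodies, total H3 as reference; HRP secondary, ECL detection.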

[4] = test system: Isocitrate dehydrogenase [NADP] cytoplasmic (Homo sapiens), O75874 [R132H]; experiment: Inhibition of IDH1-R132H mutant in human MCF10A cells assessed as decrease in histone H3 trimethylated lysine level (H3K9me3) at 5 uM incubated for 30 mins by Western blotting method; assay type: cell-based; settings: MCF-10A; outline: as §2
[5] = test system: Isocitrate dehydrogenase [NADP] cytoplasmic (Homo sapiens), O75874 [R132H]; experiment: Inhibition of IDH1-R132H mutant in human MCF10A cells assessed as decrease in histone H3 trimethylated lysine level (H3K79me3) at 5 uM incubated for 30 mins by Western blotting method; assay type: cell-based; settings: MCF-10A; outline: as §2
[6] = test system: Isocitrate dehydrogenase [NADP] cytoplasmic (Homo sapiens), O75874 [R132H]; experiment: Inhibition of IDH1-R132H mutant in human MCF10A cells assessed as decrease in histone H3 trimethylated lysine level (H3K4me3) at 5 uM incubated for 30 mins by Western blotting method; assay type: cell-based; settings: MCF-10A; outline: as §2
[7] = test system: Isocitrate dehydrogenase [NADP] cytoplasmic (Homo sapiens), O75874 [R132H]; experiment: Inhibition of IDH1-R132H mutant in human MCF10A cells assessed as decrease in 5-methylcytosine level at 5 uM incubated for 24 hrs by DAPI staining based fluorescence microscopy; assay type: cell-based; settings: MCF-10A; outline: as §1
[8] = Cytotoxicity against IDH1-R132H mutant expressing human MCF10A cells assessed as cell viability at 5 uM after 24 hrs by hemacytometer counting method; assay type: cell-based; settings: mcf-10a
Outline: (§3)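 Isogenic CRISPR-made IDH1 (+/+) and IDH1 (+/R132H) MCF10A cells seeded at 5.0 × 10⁴ per well, exposed to 5 μM compound, harvested at indicated times (24 h), viable cells counted by hemacytometer; mean ± standard deviation, Student t-test, n = 6.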

[9] = Cytotoxicity against IDH1 expressing human MCF10A cells assessed as cell viability at 5 uM after 24 hrs by hemacytometer counting method; assay type: cell-based; settings: mcf-10a; outline: as §3
[10] = test system: Isocitrate dehydrogenase [NADP] cytoplasmic (Homo sapiens), O75874 [R132H]; experiment: Inhibition of IDH1-R132H mutant in human MCF10A cells assessed as decrease in histone H3 trimethylated lysine level (H3K36me3) at 5 uM incubated for 30 mins by Western blotting method; assay type: cell-based; settings: MCF-10A; outline: as §2
[11] = test system: Isocitrate dehydrogenase [NADP] cytoplasmic (Homo sapiens), O75874 [R132H]; experiment: Inhibition of IDH1-R132H mutant in human MCF10A cells assessed as increase in 5-hmC level at 5 uM incubated for 24 hrs by DAPI staining based fluorescence microscopy; assay type: cell-based; settings: MCF-10A; outline: as §1

Isocitrate dehydrogenase [NADP] cytoplasmic, sequence (O75874 2-414 R132H limits assumed): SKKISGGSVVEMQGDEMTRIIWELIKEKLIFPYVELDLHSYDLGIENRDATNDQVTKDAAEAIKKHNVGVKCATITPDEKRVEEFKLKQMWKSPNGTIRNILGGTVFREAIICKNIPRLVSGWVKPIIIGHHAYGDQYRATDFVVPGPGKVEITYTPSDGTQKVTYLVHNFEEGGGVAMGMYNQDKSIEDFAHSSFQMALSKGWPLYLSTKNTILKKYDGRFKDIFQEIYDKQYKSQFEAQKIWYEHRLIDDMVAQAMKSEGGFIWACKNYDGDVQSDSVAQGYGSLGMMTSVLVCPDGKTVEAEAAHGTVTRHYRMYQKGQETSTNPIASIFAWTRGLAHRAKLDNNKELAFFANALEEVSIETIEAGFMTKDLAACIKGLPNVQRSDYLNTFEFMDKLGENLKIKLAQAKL
Isocitrate dehydrogenase [NADP] cytoplasmic (Homo sapiens), O75874 [R132H], sequence (O75874 whole entry R132H): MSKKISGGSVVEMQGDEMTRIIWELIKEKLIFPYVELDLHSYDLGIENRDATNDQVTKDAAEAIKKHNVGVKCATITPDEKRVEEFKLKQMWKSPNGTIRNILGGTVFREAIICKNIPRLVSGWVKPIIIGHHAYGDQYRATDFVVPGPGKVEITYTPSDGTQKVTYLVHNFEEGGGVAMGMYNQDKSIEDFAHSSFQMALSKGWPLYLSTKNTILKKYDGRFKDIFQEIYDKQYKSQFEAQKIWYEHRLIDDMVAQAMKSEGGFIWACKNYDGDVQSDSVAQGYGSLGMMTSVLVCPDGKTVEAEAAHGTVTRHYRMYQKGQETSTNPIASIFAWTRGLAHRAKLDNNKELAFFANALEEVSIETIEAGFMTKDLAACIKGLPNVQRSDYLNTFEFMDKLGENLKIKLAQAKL

COc1c(O)cc2oc3cc(O)c(CC=C(C)C)c(O)c3c(=O)c2c1CC=C(C)C [MANGOSTIN]
Ki ([1]; read-out: Ki): 2.85 µM
inhibition [2]: Active
inhibition [3]: Active
inhibition [4]: Active
inhibition [5]: Active
inhibition [6]: Active
inhibition [7]: Active
Activity [8]: Non-toxic
Activity [9]: Non-toxic
inhibition [10]: Active
inhibition [11]: Active

C=CCOc1cc2oc3cc(O)c(OC)c(CC=C(C)C)c3c(=O)c2c(O)c1CC=C(C)C
Ki [1]: Not Active

COc1cc2oc3cc(O)c(OC)c(CC=C(C)C)c3c(=O)c2c(O)c1CC=C(C)C
Ki ([1]; read-out: Ki): 12 µM

CC(C)=CCc1c(O)cc2oc3cc(O)c(OCc4cn(CC(=O)OC(C)(C)C)nn4)c(CC=C(C)C)c3c(=O)c2c1O
Ki [1]: Not Active

C=CCOc1cc2oc3cc(O)c(CC=C(C)C)c(O)c3c(=O)c2c(CC=C(C)C)c1OC
Ki ([1]; read-out: Ki): 17.4 µM

COc1c(OC(=O)N2CCOCC2)cc2oc3cc(O)c(CC=C(C)C)c(O)c3c(=O)c2c1CC=C(C)C
Ki [1]: Not Active
